Assay outcomes from PubChem BioAssay.
In the library only some 9.6% were active in any assay of this set; here they are far more common.
TNAP inh no acc: human TNAP enzyme inhibitors, primary screen, biochemical, luminescent, no phosphate acceptor, uHTS; Alkaline phosphatase, tissue-nonspecific isozyme (Homo sapiens), P05186; purified TNAP, CDP-star luminescence, 30 min; inhibition, % at 20 µM; 0.26% of 200,000 active; AID 1012, 2008;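 active means tissue-nonspecific alkaline phosphatase inhibition above about 50% at 20 µM in the single-dose screen, limit read from the data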
Target sequence (P05186 whole entry, looked up): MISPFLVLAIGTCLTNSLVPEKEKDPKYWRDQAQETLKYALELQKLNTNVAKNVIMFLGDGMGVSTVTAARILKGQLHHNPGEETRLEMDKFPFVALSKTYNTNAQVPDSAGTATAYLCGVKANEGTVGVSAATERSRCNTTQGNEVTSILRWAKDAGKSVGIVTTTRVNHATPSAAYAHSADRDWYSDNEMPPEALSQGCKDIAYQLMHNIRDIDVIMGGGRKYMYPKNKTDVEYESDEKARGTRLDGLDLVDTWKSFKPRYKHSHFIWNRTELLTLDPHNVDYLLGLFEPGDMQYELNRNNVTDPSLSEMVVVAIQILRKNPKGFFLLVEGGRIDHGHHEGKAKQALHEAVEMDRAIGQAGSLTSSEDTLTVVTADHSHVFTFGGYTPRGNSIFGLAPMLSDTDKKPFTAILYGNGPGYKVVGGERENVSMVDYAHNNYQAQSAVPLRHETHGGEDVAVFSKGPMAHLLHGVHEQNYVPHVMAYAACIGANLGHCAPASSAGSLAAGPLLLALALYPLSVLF
TNAP act hiacc: TNAP activators at high phosphate acceptor level, primary screen, biochemical, luminescence, uHTS | purified TNAP, CDP-star luminescence, 1 M DEA, 30 min; hits give high values; 0 = EDTA background, 1 = DMSO-only activity | 200,000 tested, under 10 active | activation factor at 20 µM;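 active means activation factor at least 2 at 20 µM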
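Assay system: human TNAP; Input: enzyme diluted 1/800 final; Reagent: CDP-star luminogenic substrate at 100 µM final; Timing: 30 min, room temperature; Signal: luminescence; Evaluation: TNAP activation factor scaled between EDTA and DMSO control wells.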
HCT116 PTEN-null: growth suppression of PTEN-null HCT116, primary screen, cell-based, CellTiter-Glo | 1.2% of 140,000 active | HCT116 PTEN-null viability, 60 h; hits give low values | viability, % at 10 µM;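 active means viability at or below a set limit, 4 SD under the median of all tested compounds, cut at about 3.7% in these data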;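 further: PTEN knockout HCT116 line with beta catenin targeted HCT116 as companion control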
bCat KO growth: primary screen for growth suppressors in beta-catenin knockout HCT116 cells (colon tumor, human) | HCT116 beta-catenin knockout viability, CellTiter-Glo, 60 h; hits give low values | viability, % at 10 µM | 1.5% of 140,000 active | AID 818, 2007;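 active means viability at or under a set limit, the compound median less 4 SD, cut at about 6% in these data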
L major viab: Leishmania major promastigote growth inhibition, primary screen; inhibition, % at 10 µM; Leishmania major promastigotes, resazurin fluorescence viability; 9% of 200,000 active; AID 1063, 2008; in the data active means inhibition above about 50%;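 further: promastigotes grown with compound for 44 hours at 28 °C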
TNAP inh hi DEA: human TNAP enzyme inhibitors, primary screen, biochemical, luminescent, high phosphate acceptor level, uHTS; AID 1135, 2008; 0.03% of 200,000 active; purified TNAP, CDP-star luminescence, 1 M DEA; inhibition, % at 20 µM;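 active means over 50% inhibition of tissue-nonspecific alkaline phosphatase at 20 µM in the single-dose screen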
Lmaj promast 1uM: Leishmania major promastigote growth inhibition, confirmation, 1 µM repeat of primary hits | shares compounds with L major viab | L. major promastigote growth, resazurin fluorescence, 48 h | inhibition, % at 1 µM | 13% of 1,100 active | AID 1258, 2008;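 active means inhibition above about 50% in both repeat tests, limit read from the data; inconclusive means one repeat under the set limit, the other over it; inactive means both repeats under the set limit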
Each line names hits and unclear results; the compound was inactive in the other large screens (follow-up assays come after a bar, where shown).

O=C(COC(=O)COc1ccc(Cl)cc1Cl)Nc1cccnc1Cl	none
O=[N+]([O-])c1ccc(OCC(O)CN2CCN(c3ccccc3F)CC2)cc1 (stereo not given)	none
COc1cc(N2CCCC2)c(OC)cc1/C=C(/C#N)c1cccc(F)c1	none
CCOC(=O)c1oc2ccc(CNC(C)(C)C)c(Cl)c2c1C	L major viab 99.0 | Lmaj promast 1uM inactive
CCOc1ccccc1NC(=O)C(=O)N/N=C/c1cc(Br)ccc1O	L major viab 99.8 (no result: HCT116 PTEN-null, bCat KO growth) | Lmaj promast 1uM inactive
CCn1c(=N)n(CC(=O)c2ccco2)c2ccccc21	none
O=S(=O)(c1ccc(S(=O)(=O)N2CCCN(Cc3ccccc3)C2)cc1)N1CCCCCC1	L major viab 76 | Lmaj promast 1uM inactive
CCOC(=O)c1cnc2ccc(C)cc2c1Sc1ccc(F)cc1	L major viab 70 | Lmaj promast 1uM inactive
CNC(=O)/C=C1\NC(C)(C)Cc2c1ccc1ccccc21	L major viab 54 | Lmaj promast 1uM inactive
CC1CC(C)CN(C(=O)COC(=O)CCc2nc3ccccc3c(=O)[nH]2)C1 (stereo not given)	none
CCC(C)NC(=O)CNC(=S)N(Cc1ccccc1F)C1CCCCC1 (stereo not given)	none (no result: HCT116 PTEN-null, bCat KO growth)
Cc1nc(-c2cn[nH]c2)c2cc(C)oc2n1	L major viab 61.9 | Lmaj promast 1uM inactive
CC(=O)c1c(O)cc(C)n(-c2ccc(F)cc2)c1=O	none (no result: HCT116 PTEN-null, bCat KO growth)
Cc1nc([N+](=O)[O-])c(C(=O)OCc2ccccc2F)n1C	none (no result: HCT116 PTEN-null, bCat KO growth)
O=C(CNC1CCCCCC1)c1cccs1	none
Cc1ccc(S(=O)(=O)c2cc(C#N)c(=O)[nH]c2N)cc1	none
COc1cccc(C(=O)N/N=C(/CCC(=O)O)c2ccccc2)c1	none
CCc1ccc(NSc2ccccc2[N+](=O)[O-])cc1	L major viab 99 | Lmaj promast 1uM 71
COc1ccc(Nc2nc(N)nc(CN(C)C3CCCCC3)n2)cc1	none
COc1cc(/C=N/NC(N)=S)cc(Br)c1OCc1ccccc1F	L major viab 99 | Lmaj promast 1uM inactive
Cc1cc(=O)oc2cc(OC(=O)c3cncc(Br)c3)ccc12	none (no result: HCT116 PTEN-null, bCat KO growth)
O=C1N/C(=N\c2ccccn2)SC1Cc1ccc(Cl)cc1 (stereo not given)	none (no result: HCT116 PTEN-null, bCat KO growth)
Cc1oc2ccc(NS(=O)(=O)c3cccc4cccnc34)cc2c1C(=O)OC(C)C	none
COCCCNCCCCOc1ccc(Br)cc1Cl	L major viab 98.0 | Lmaj promast 1uM 75.8
N#CCCN(C(=O)Nc1ccc(Cl)c(Cl)c1)c1ccccc1	none
CC(C)C1N=C(c2ccc3c(c2)OCO3)CC(c2ccccc2O)N1 (stereo not given)	bCat KO growth 5.8, L major viab 99 | Lmaj promast 1uM inactive
c1ccc(Cn2nc(-c3ccccc3)nc2-c2ccccc2)cc1	L major viab 94 | Lmaj promast 1uM inactive
NC(=S)Nc1cccc2cc3ccccc3cc12	L major viab 98 | Lmaj promast 1uM inactive
CC(C)(C)c1ccccc1NC(=O)c1ccco1	none
O=C(O)Cn1cc(/C=C/[N+](=O)[O-])c2ccccc21	none (no result: HCT116 PTEN-null, bCat KO growth)
Cc1cccc(NC(=O)NNC(=O)c2cc(-c3ccccc3Cl)nc3ccccc23)c1	none
COc1cccc(CNC(=O)c2cc3oc4ccccc4c3n2C)c1OC	none
COc1ccc(Cc2n[nH]c(=S)n2N)cc1OC	none (no result: HCT116 PTEN-null, bCat KO growth)
CCCNC(=O)c1ccc2c(c1)C1C3CCC(C3)C1C(c1ccccc1)N2 (stereo not given)	L major viab 81 | Lmaj promast 1uM inactive
COc1cc(-c2cc(N3C(=O)Nc4ccccc4N3O)n[nH]2)cc(OC)c1OC	none
Cc1cc(-n2c(C)cc(C(=S)N3CCOCC3)c2C)ccc1Br	L major viab 57 | Lmaj promast 1uM inactive
COc1ccc(Cl)cc1Nc1nc(-c2sc(NC(=O)CC(C)C)nc2C)cs1	none
